Test results taken from PubChem BioAssay.
Active and inactive are the calls of the source.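 The calls were made as follows, unless noted: active = current rise at least 3 SD above the untreated control mean in each of two repeat wells; inactive = the rest.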

What was measured:
[1] = nonspecific flux increase, KCNQ1-free cells – parental CHO cells, counter-screen for KCNQ1 potentiator project (AID 493006;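 active = duplicate-averaged activation above buffer control mean plus 5 SD of those controls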;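 as to activation: fluorescence ratio of max minus min over baseline after K+ and Tl+ depolarization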); conditions: parental CHO-K1 cells, FluxOR thallium flux, at 10 µM; hits give high values
Summary of the method: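 Benchmarks – buffer and R-L3 controls · Assay system – untransfected host CHO-K1 cells with FluxOR thallium dye · Measure – fluorescence change ratio scaled 0% buffer, 100% R-L3 · Technique – kinetic thallium-flux fluorescence · Timing – overnight 37 °C plating, 90 min RT dye, 20 min compound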

[2] = target: Potassium voltage-gated channel subfamily KQT member 1 (Homo sapiens) (UniProt P51787); test: enhancement of KCNQ1 channel thallium flux – FluxOR thallium flux, CHO cells, duplicates, confirmation (AID 493007;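 active = potentiation averaged over duplicate wells exceeding buffer-only control mean by more than 3 SD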;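 as to outcome: cells depolarized by a potassium plus thallium sulfate stimulus after compound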); conditions: KCNQ1 cell line, FluxOR thallium flux fluorescence, at 10 µM; hits give high values, % of reference activator effect, buffer zero
Sequence of Potassium voltage-gated channel subfamily KQT member 1 (Homo sapiens) (P51787 whole entry, looked up): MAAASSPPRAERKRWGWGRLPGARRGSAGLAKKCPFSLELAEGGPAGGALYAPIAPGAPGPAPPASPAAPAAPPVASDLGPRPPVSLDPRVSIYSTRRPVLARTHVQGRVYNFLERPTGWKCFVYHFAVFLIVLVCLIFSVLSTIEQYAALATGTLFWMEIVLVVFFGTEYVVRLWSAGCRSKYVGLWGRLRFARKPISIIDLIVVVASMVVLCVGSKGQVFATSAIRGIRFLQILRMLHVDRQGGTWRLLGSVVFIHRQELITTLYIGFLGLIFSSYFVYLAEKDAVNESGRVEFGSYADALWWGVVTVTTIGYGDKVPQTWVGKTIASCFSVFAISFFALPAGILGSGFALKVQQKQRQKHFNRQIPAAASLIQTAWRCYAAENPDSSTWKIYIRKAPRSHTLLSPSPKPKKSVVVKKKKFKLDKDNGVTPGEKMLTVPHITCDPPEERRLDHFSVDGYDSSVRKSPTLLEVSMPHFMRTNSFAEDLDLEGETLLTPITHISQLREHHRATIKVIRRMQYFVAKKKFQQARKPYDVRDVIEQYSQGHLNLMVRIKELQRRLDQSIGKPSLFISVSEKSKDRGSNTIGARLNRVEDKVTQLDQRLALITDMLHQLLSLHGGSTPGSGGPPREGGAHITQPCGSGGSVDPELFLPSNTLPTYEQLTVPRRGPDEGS
Summary of the method: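 Material: CHO cells stably expressing the KCNQ1 potassium channel / Times: dye 90 min then compound 20 min, both at room temperature / Detection: kinetic thallium influx fluorescence with FluxOR dye, 10 s baseline, 110 s post-stimulus / Benchmarks: buffer-only wells as 0% and R-L3 activator as 100% / Replicates: each compound tested in duplicate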

[3] = target: Potassium voltage-gated channel subfamily KQT member 2 (Rattus norvegicus) (UniProt O88943); test: KCNQ2 thallium flux enhancement – KCNQ2-CHO-K1 cells, selectivity assay for KCNQ1 potentiator project (AID 493009;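 active = mean duplicate potentiation above the buffer control mean plus 5 SD of buffer wells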;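 also: assay conditions were tuned for KCNQ1 rather than KCNQ2 modulators; signal is max minus min fluorescence divided by baseline after thallium stimulus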); conditions: FluxOR thallium flux fluorescence, at 10 µM; hits give high values, scaled: buffer 0, activator control 100
Sequence of Potassium voltage-gated channel subfamily KQT member 2 (Rattus norvegicus) (O88943 whole entry, looked up): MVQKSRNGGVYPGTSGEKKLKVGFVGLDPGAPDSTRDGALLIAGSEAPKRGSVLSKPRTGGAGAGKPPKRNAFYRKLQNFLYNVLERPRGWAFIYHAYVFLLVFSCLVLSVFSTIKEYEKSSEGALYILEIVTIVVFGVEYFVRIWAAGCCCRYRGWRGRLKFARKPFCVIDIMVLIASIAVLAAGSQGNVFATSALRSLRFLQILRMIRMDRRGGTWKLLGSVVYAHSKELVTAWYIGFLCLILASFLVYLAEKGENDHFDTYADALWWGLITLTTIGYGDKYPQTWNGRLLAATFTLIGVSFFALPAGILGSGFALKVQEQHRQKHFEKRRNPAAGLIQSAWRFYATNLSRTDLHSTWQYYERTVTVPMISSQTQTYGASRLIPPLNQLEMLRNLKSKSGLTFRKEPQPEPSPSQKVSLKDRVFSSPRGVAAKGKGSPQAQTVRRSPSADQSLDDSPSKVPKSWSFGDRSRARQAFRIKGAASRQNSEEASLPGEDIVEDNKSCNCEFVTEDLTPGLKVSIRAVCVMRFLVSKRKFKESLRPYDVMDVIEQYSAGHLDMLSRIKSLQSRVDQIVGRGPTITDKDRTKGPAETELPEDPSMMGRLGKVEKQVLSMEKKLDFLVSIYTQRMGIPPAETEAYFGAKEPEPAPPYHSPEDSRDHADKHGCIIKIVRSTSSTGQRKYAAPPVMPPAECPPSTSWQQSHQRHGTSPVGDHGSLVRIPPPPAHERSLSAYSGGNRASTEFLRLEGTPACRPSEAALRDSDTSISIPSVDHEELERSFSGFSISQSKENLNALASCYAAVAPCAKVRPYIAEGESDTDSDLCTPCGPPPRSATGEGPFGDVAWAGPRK

[4] = target: Potassium voltage-gated channel subfamily KQT member 1 (Homo sapiens) (UniProt P51787); test: KCNQ1 activators by electrophysiology – IonWorks patch clamp, KCNQ1-CHO cells, orthogonal assay for KCNQ1 potentiator project, confirmation (AID 493184); conditions: automated patch clamp current, at 10 µM; hits give high values;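 as to current potentiation: percent change of the same well's current before compound addition so 0% = no change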
Summary of the method: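 Probe or stimulus: depolarizing pulse to +40 mV from -90 mV; Material: CHO cells carrying KCNQ1; Compound: one dose, 10 µM final; Signal: automated voltage clamp, amphotericin B perforated patch; Read-out basis: percent current increase versus pre-compound level; Buffer or medium: pH 7.4 external bath; Replication: duplicates.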

## Cc1ccc(C(=O)N/N=C(/CC(=O)c2cccs2)C(F)(F)F)cc1
[1]
  activation: 234% (active)
[2]
  potentiation: 66.5% (active)
[3]
  potentiation: 246% (active)
[4]
  outcome: inactive

## C=CCN(CC=C)C(=S)NC(=O)c1ccc([N+](=O)[O-])cc1
[1]
  activation: 366% (active)
[2]
  potentiation: 137% (active)
[3]
  potentiation: 359% (active)
[4]
  outcome: inactive

## Nc1nc(-c2ccccc2)c(N=Nc2ccccc2Cl)s1
[1]
  activation: 488% (active)
[2]
  potentiation: 168% (active)
[3]
  potentiation: 416% (active)
[4]
  outcome: inactive

## Cc1[nH]n(-c2ccc(Cl)cc2)c(=O)c1/C=N/c1nnc(-c2ccccc2)s1
[1]
  activation: 678% (active)
[2]
  potentiation: 182% (active)
[3]
  potentiation: 466% (active)
[4]
  outcome: inactive

## CCCOc1ccccc1Cn1c(=O)oc2ccc(C)cc21
[1]
  outcome: inactive
[2]
  outcome: inactive
[3]
  outcome: inactive
[4]
  outcome: inactive

## O=C(NCc1ccc(F)cc1)C1CCC(CNS(=O)(=O)c2ccccc2)CC1 (stereo not drawn)
[1]
  outcome: inactive
[2]
  outcome: inactive
[3]
  outcome: inactive
[4]
  outcome: inactive

## O=C(N/N=C/c1ccccn1)c1cc(Br)ccc1O
[1]
  activation: 147% (active)
[2]
  potentiation: 24% (active)
[3]
  potentiation: 182% (active)
[4]
  outcome: inactive

## COc1cccc(C2=NOC(C(=O)NCc3ccccc3)C2)c1 (stereo not drawn)
[1]
  outcome: inactive
[2]
  outcome: inactive
[3]
  outcome: inactive
[4]
  outcome: inactive

## CC1Cc2cc(/C=C3/SC(=S)NC3=O)ccc2O1 (stereo not drawn)
[1]
  outcome: inactive
[2]
  outcome: inactive
[3]
  outcome: inactive
[4]
  current potentiation: 24.4% (active)

## O=C(CCOc1ccccc1)Nc1ccnn1C1CCN(Cc2ccc(CO)o2)CC1
[1]
  outcome: inactive
[2]
  outcome: inactive
[3]
  outcome: inactive
[4]
  outcome: inactive

## CCCn1c(=S)[nH]c2ccccc2c1=O
[1]
  activation: 153% (active)
[2]
  potentiation: 18.5% (active)
[3]
  potentiation: 168% (active)
[4]
  outcome: inactive

## COC(=O)CCCC[C@@H]1SC[C@@H](NC(=O)OC)[C@@H]1NC(=O)OC
[1]
  outcome: inactive
[2]
  outcome: inactive
[3]
  outcome: inactive
[4]
  outcome: inactive

## CCOC(=O)c1c(NC(=S)NCC2CCCO2)sc(C)c1C (stereo not drawn)
[1]
  outcome: inactive
[2]
  outcome: inactive
[3]
  outcome: inactive
[4]
  outcome: inactive

## C=CCSc1nc2sc3c(c2c(=O)n1CC)CCc1ccccc1-3
[1]
  activation: 160% (active)
[2]
  potentiation: 91% (active)
[3]
  potentiation: 192% (active)
[4]
  outcome: inactive

## CC(=O)c1c(C)[nH]c(-c2ccccc2)nc1=S
[1]
  activation: 151% (active)
[2]
  potentiation: 40% (active)
[3]
  potentiation: 178% (active)
[4]
  outcome: inactive

## CN(C)CC1CCCCC1OC(=O)/C=C/c1ccc(Cl)cc1Cl (stereo not drawn)
[1]
  outcome: inactive
[2]
  outcome: inactive
[3]
  outcome: inactive
[4]
  outcome: inactive

## Cc1cc(OCC(=O)NNC(=O)c2cnccn2)cc(C)c1Cl
[1]
  activation: 200% (active)
[2]
  potentiation: 22% (active)
[3]
  potentiation: 279% (active)
[4]
  outcome: inactive

## CCC(C)c1ccccc1OCCCNC1CCCC1 (stereo not drawn)
[1]
  outcome: inactive
[2]
  outcome: inactive
[3]
  outcome: inactive
[4]
  outcome: inactive

## S=c1nc(Cc2ccc(Cl)cc2)[nH]c2ccccc12
[1]
  activation: 372% (active)
[2]
  potentiation: 148% (active)
[3]
  potentiation: 350% (active)
[4]
  outcome: inactive

## COn1c(SCc2ccc(C)cc2C)nc2ccccc2c1=O
[1]
  outcome: inactive
[2]
  outcome: inactive
[3]
  outcome: inactive
[4]
  outcome: inactive

## O=C(C1CCN(Cc2ccccc2)CC1)N1CCN(C/C=C/c2ccccc2)CC1
[1]
  outcome: inactive
[2]
  outcome: inactive
[3]
  outcome: inactive
[4]
  outcome: inactive

## CCC(C)CCCCCCCCCCC(=O)O (stereo not drawn)
[1]
  activation: 382% (active)
[2]
  potentiation: 318% (active)
[3]
  potentiation: 302% (active)
[4]
  outcome: inactive

## COc1cccc2sc(NNC(=O)c3nc4ccccc4s3)nc12
[1]
  activation: 300% (active)
[2]
  potentiation: 191% (active)
[3]
  potentiation: 420% (active)
[4]
  outcome: inactive

## O=C(NC(=S)NC1CCCCC1)c1ccc(F)cc1
[1]
  outcome: inactive
[2]
  outcome: inactive
[3]
  outcome: inactive
[4]
  outcome: inactive

## CCCN(CCC)C(=S)NC(=O)c1ccc(Cl)cc1Cl
[1]
  activation: 470% (active)
[2]
  potentiation: 204% (active)
[3]
  potentiation: 448% (active)
[4]
  outcome: inactive

## CC1CCCCC1NC(=S)NC(=O)c1cccs1 (stereo not drawn)
[1]
  activation: 181% (active)
[2]
  potentiation: 100% (active)
[3]
  potentiation: 300% (active)
[4]
  outcome: inactive

## CCc1cc(-c2n[nH]c(C)c2-c2nc3ccccc3s2)c(O)cc1OCC(=O)NN
[1]
  outcome: inactive
[2]
  outcome: inactive
[3]
  outcome: inactive
[4]
  outcome: inactive

## Cc1ccc(C)c(/C=C/C(=O)c2ccccc(=O)c2O)c1
[1]
  activation: 194% (active)
[2]
  potentiation: 118% (active)
[3]
  potentiation: 333% (active)
[4]
  outcome: inactive

## Cc1ccc(N(C(=O)c2ccco2)C(C(=O)NC2CCCC2)c2cccnc2)cc1C (stereo not drawn)
[1]
  outcome: inactive
[2]
  outcome: inactive
[3]
  outcome: inactive
[4]
  outcome: inactive

## C/C(=N\NC(=S)Nc1cccc(C)c1)c1cc2ccccc2o1
[1]
  activation: 159% (active)
[2]
  potentiation: 60% (active)
[3]
  potentiation: 172% (active)
[4]
  outcome: inactive

## O=c1c(O)c(-c2cccs2)oc2ccccc12
[1]
  activation: 290% (active)
[2]
  potentiation: 115% (active)
[3]
  potentiation: 289% (active)
[4]
  outcome: inactive

## COc1ccccc1CNCc1cccc(Oc2ccccc2)c1
[1]
  outcome: inactive
[2]
  outcome: inactive
[3]
  outcome: inactive
[4]
  outcome: inactive
